From ChEMBL document CHEMBL1128216, “Rational design and synthesis of small molecule, non-oligosaccharide selectin inhibitors: (alpha-D-mannopyranosyloxy)biphenyl-substituted carboxylic acids” (J Med Chem, 1995)
One block for each molecule: values may come before it.

What was measured:
E-selectin = target: T1, E-selectin (Homo sapiens, UniProt P16581); experiment: In vitro inhibition of HL60 (human leukemia) cell binding to human recombinant e-selectin.; type: cell-based, HL-60
T1 sequence (P16581 whole entry): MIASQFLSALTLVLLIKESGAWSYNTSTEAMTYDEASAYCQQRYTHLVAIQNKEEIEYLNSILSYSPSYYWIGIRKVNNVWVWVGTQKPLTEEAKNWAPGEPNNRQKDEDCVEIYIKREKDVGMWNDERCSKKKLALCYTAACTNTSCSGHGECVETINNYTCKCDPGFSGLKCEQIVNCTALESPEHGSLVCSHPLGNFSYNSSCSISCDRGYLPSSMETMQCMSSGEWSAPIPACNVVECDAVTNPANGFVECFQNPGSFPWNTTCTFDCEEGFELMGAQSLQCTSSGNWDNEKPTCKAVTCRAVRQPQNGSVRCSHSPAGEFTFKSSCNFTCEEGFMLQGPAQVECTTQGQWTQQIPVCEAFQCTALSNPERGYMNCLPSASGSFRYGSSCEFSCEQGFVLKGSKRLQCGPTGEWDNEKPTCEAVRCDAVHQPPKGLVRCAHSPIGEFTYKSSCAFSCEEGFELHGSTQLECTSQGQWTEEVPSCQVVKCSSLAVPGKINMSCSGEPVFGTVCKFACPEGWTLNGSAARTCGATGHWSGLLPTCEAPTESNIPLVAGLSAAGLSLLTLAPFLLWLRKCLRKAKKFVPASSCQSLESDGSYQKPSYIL
Procedure, shortened: (§1)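 Human E-selectin (lectin, EGF and two complement repeats) fused to mouse IgG was captured on anti-mouse IgG magnetic beads overnight at 4 °C. Wells were pre-blocked with 3% BSA/PBS. Compound in PBS was mixed with calcein-labelled HL60 cells (10⁷/mL, RPMI 1640 + 10% FCS) and beads (4 × 10⁶/mL) for 10 min at room temperature. Unbound cells were removed magnetically with two PBS washes, and bound cells were lysed in 1% NP40.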

P-selectin = target: T2, P-selectin (Homo sapiens, UniProt P16109); experiment: In vitro inhibitory activity against sialyl Lewis X expressing HL60 cell binding Selectin P; type: cell-based, HL-60
T2 sequence (P16109 whole entry): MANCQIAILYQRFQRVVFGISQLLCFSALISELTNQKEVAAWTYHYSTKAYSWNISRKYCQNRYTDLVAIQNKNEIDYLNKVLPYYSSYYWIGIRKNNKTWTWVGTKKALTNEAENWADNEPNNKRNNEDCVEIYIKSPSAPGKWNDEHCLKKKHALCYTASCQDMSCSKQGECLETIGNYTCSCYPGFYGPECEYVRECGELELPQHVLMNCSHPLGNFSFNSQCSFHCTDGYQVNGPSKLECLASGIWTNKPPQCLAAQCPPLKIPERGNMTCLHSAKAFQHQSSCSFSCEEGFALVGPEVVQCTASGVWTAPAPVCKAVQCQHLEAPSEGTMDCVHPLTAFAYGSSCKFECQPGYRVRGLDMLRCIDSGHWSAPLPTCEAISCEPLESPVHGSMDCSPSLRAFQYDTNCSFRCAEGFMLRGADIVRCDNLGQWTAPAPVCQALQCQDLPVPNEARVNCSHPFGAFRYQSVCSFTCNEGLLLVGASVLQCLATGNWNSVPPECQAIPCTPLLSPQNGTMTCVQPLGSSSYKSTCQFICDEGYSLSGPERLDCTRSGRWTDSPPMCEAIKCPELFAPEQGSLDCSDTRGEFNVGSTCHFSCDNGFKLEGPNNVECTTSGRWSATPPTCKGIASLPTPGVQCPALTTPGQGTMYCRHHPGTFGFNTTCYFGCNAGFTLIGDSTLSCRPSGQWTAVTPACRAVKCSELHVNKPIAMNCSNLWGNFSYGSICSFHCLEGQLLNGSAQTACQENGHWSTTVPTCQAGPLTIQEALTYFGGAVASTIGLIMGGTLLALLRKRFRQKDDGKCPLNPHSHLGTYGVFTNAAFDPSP

[1] = target: T3, P-selectin (Homo sapiens) (UniProt P16109); experiment: In vitro inhibitory activity against sialyl Lewis X expressing HL60 cell binding Selectin P at 20 mM concentration; type: cell-based; conditions: HL-60
T3 sequence (whole entry): T2 sequence (P16109 whole entry)

[2] = target: T4, L-selectin (Mus musculus) (UniProt P18337); experiment: In vitro inhibitory activity against sialyl Lewis X expressing HL60 cell binding to Selectin L at 6 mM concentration; type: cell-based; conditions: HL-60
T4 sequence (whole entry): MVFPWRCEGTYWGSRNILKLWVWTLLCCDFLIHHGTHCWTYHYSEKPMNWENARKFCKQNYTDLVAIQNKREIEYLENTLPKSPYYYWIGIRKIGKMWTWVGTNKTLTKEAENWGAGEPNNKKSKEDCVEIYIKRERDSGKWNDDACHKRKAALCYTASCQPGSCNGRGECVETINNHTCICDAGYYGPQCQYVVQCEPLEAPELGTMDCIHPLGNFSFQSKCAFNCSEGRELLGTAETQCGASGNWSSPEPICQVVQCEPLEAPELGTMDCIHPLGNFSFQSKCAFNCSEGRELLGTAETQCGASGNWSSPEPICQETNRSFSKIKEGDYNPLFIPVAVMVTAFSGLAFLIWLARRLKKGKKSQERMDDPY

[3] = target: T5, E-selectin (Homo sapiens) (UniProt P16581); experiment: In vitro inhibitory activity against sialyl Lewis X expressing HL60 cell binding to recombinant human E-selectin at 40 mM concentration; type: cell-based; conditions: HL-60; procedure, shortened: as §1
T5 sequence (whole entry): T1 sequence (P16581 whole entry)

[4] = target: T3, P-selectin (Homo sapiens); experiment: In vitro inhibitory activity against sialyl Lewis X expressing HL60 cell binding Selectin P at 10 mM concentration; type: cell-based; conditions: HL-60
[5] = target: T4, L-selectin (Mus musculus); experiment: In vitro inhibitory activity against sialyl Lewis X expressing HL60 cell binding to Selectin L at 5 mM concentration; type: cell-based; conditions: HL-60
[6] = target: T3, P-selectin (Homo sapiens); experiment: In vitro inhibitory activity against sialyl Lewis X expressing HL60 cell binding Selectin P at 4 mM concentration; type: cell-based; conditions: HL-60
[7] = target: T4, L-selectin (Mus musculus); experiment: In vitro inhibitory activity against sialyl Lewis X expressing HL60 cell binding Selectin L at 1 mM concentration; type: cell-based; conditions: HL-60
[8] = target: T5, E-selectin (Homo sapiens); experiment: In vitro inhibitory activity against sialyl Lewis X expressing HL60 cell binding to recombinant human E-selectin at 16.3 mM concentration; type: cell-based; conditions: HL-60; procedure, shortened: as §1
L-selectin = target: T6, L-selectin (Mus musculus, UniProt P18337); experiment: In vitro inhibitory activity against sialyl Lewis X expressing HL60 cell binding Selectin L; type: cell-based, HL-60
T6 sequence (P18337 whole entry): T4 sequence (whole entry)

[9] = target: T3, P-selectin (Homo sapiens); experiment: In vitro inhibitory activity against sialyl Lewis X expressing HL60 cell binding Selectin P at 25 mM concentration; type: cell-based; conditions: HL-60
[10] = target: T4, L-selectin (Mus musculus); experiment: In vitro inhibitory activity against sialyl Lewis X expressing HL60 cell binding to Selectin L at 8 mM concentration; type: cell-based; conditions: HL-60
[11] = target: T4, L-selectin (Mus musculus); experiment: In vitro inhibitory activity against sialyl Lewis X expressing HL60 cell binding to Selectin L at 7 mM concentration; type: cell-based; conditions: HL-60
[12] = target: T5, E-selectin (Homo sapiens); experiment: In vitro inhibitory activity against sialyl Lewis X expressing HL60 cell binding to recombinant human E-selectin at 6 mM concentration; type: cell-based; conditions: HL-60; procedure, shortened: as §1
[13] = target: T4, L-selectin (Mus musculus); experiment: In vitro inhibitory activity against sialyl Lewis X expressing HL60 cell binding to L-selectin at 6 mM concentration; type: cell-based; conditions: HL-60

- IC50 (E-selectin): 34.4 mM
- IC50 (P-selectin): 12.4 mM
Compound: CCOP(=O)(O)CCCc1cccc(-c2ccccc2O[C@H]2O[C@H](CO)[C@@H](O)[C@@H](O)[C@@H]2O)c1

- IC50 (P-selectin): 20 mM
Compound: CC(C(=O)O)c1cccc(-c2ccccc2O[C@H]2O[C@H](CO)[C@@H](O)[C@@H](O)[C@@H]2O)c1 (stereo in doubt; 9r) [listing 1 of 2 here]

- inhibition [3]: 0%
- inhibition [2]: 40%
Compound: CC(C(=O)O)c1cccc(-c2ccccc2O[C@H]2O[C@H](CO)[C@@H](O)[C@@H](O)[C@@H]2O)c1 (stereo in doubt; 9r) [listing 2 of 2 here]

- inhibition [4]: 30%
- inhibition [2]: 0%
Compound: CC(C(=O)O)c1cccc(-c2ccccc2O[C@H]2O[C@H](CO)[C@@H](O)[C@@H](O)[C@@H]2O)c1 (stereo in doubt; 9s)

- IC50 (E-selectin): 15.8 mM
- inhibition [5]: 15%
Compound: O=C(O)CC[C@H](NC(=O)c1cccc(-c2ccccc2O[C@H]2O[C@H](CO)[C@@H](O)[C@@H](O)[C@@H]2O)c1)C(=O)O

- IC50 (E-selectin): 20 mM
- inhibition [9]: 20%
- inhibition [10]: 0%
Compound: O=C(O)COc1ccccc1-c1ccccc1O[C@H]1O[C@H](CO)[C@@H](O)[C@@H](O)[C@@H]1O

- inhibition [12]: 0%
Compound: O=C(O)C(=O)Nc1cccc(-c2ccccc2O[C@H]2O[C@H](CO)[C@@H](O)[C@@H](O)[C@@H]2O)c1

- IC50 (E-selectin): 6.1 mM
- inhibition [13]: 20%
- IC50 (P-selectin): 20 mM
Compound: O=C(O)COc1ccc(-c2ccccc2O[C@H]2O[C@H](CO)[C@@H](O)[C@@H](O)[C@@H]2O)cc1

- IC50 (E-selectin): 14.6 mM
- inhibition [1]: 0%
- inhibition [11]: 0%
Compound: O=C(O)c1ccc(-c2ccccc2O[C@H]2O[C@H](CO)[C@@H](O)[C@@H](O)[C@@H]2O)cc1

The next lines start with the molecule.

Compound: O=C(NC(Cc1ccccc1)C(=O)O)c1ccc(-c2ccccc2O[C@H]2O[C@H](CO)[C@@H](O)[C@@H](O)[C@@H]2O)cc1 (stereo partly drawn)
- IC50 (E-selectin): 11.5 mM

Compound: Cc1ccc(O[C@H]2O[C@H](CO)[C@@H](O)[C@@H](O)[C@@H]2O)c(-c2cccc(OCC(=O)O)c2)c1
- IC50 (E-selectin): 14 mM

Compound: O=C(O)CNC(=O)c1ccc(-c2ccccc2O[C@H]2O[C@H](CO)[C@@H](O)[C@@H](O)[C@@H]2O)cc1
- IC50 (E-selectin): 4.6 mM
- inhibition [1]: 0%
- inhibition [2]: 0%

Compound: O=C(O)CCC(NC(=O)c1ccc(-c2ccccc2O[C@H]2O[C@H](CO)[C@@H](O)[C@@H](O)[C@@H]2O)cc1)C(=O)O (stereo partly drawn)
- IC50 (E-selectin): 32 mM
- inhibition [6]: 35%
- inhibition [7]: 0%

Compound: O=C(O)CC(NC(=O)c1ccc(-c2ccccc2O[C@H]2O[C@H](CO)[C@@H](O)[C@@H](O)[C@@H]2O)cc1)C(=O)O (stereo partly drawn)
- inhibition [8]: 0%
- IC50 (L-selectin): 5 mM
- IC50 (P-selectin): 2 mM

Compound: Cc1cc(-c2ccccc2O[C@H]2O[C@H](CO)[C@@H](O)[C@@H](O)[C@@H]2O)cc(C)c1OCC(=O)O
- IC50 (E-selectin): 8 mM
- inhibition [11]: 0%
- IC50 (P-selectin): 6.9 mM
